A short description of data set [1]: Cytotoxicity against human HuH7 cells after 24 hrs. Format: cell-based, Huh-7.
The nature of data set [2]: Metabolic stability in human liver microsomes assessed as parent compound remaining after 60 mins. Format: ADME, microsome. The conditions noted are these: read-out: Stability. (In general: Liver microsomes are vesicles of endoplasmic reticulum, rich in cytochrome P450 enzymes.)
A short description of data set [3]: Metabolic stability in rat liver microsomes assessed as parent compound remaining after 60 mins. The conditions noted are these: read-out: Stability. The format is ADME, microsome.
A further data set concerns Rattus norvegicus. The experiment in a line: Clearance in Sprague-Dawley rat at 1 mg/kg, iv. The format is ADME, organism-based. The conditions noted are these: in vivo. The method in brief: (§1)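 Sprague-Dawley rats (n=3) dosed iv at 1 mg/kg as a solution in 10% NMP/10% solutol/40% PEG-400/40% saline.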
The nature of data set [4]: Volume of distribution at steady state in Sprague-Dawley rat at 1 mg/kg, iv. Format: ADME, organism-based. The conditions noted are these: in vivo, read-out: Vdss. Put shortly: as §1
The nature of data set [5]: Half life in Sprague-Dawley rat at 1 mg/kg, iv. The following applies: in vivo. Format: ADME, organism-based. The method in brief: as §1
Data set [6] can be described thus: AUC (infinity) in Sprague-Dawley rat at 1 mg/kg, iv. The format is ADME, organism-based. On the set-up: dose 1 mg/kg, time infinity, route intravenous. The following applies: in vivo. Put shortly:
as §1

A short description of data set [7]: Oral bioavailability in Sprague-Dawley rat at 5 mg/kg. Format: ADME, organism-based. The conditions noted are these: in vivo. The method in brief:
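Sprague-Dawley rats (n=3) dosed po at 5 mg/kg as a solution in 10% NMP/10% solutol/40% PEG-400/40% saline. Iv arm given at 1 mg/kg in the same vehicle.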

A short description of data set [8]: Intrinsic solubility of the compound. The format is physicochemical.

A value given as a limit tells only on which side of the number the result lay.

One may read the CC50 as the concentration at which the toxic effect on the cells reaches its halfway point. Read a high CC50 as lower toxicity to the cells. `CNC(=O)c1c(-c2ccc(F)cc2)oc2cc3c(cc12)[C@H](C)O[C@H](CS(C)(=O)=O)CN3S(C)(=O)=O` displayed a CC50 at 24 h in data set [1] greater than 10 µM. For the same compound, the remaining at 1 h in [2] and in data set [3] was 100% throughout.

In general, clearance refers to the volume of plasma or blood freed of the substance per unit of time. Higher therefore signals efficient removal. Usually half-life stands for the time in which the quantity being followed falls by half. Higher therefore signals slow decline. One may read the AUC(0-inf) as total exposure, with the tail of the curve extrapolated. A higher AUC(0-inf) goes with high exposure. As usually defined, the bioavailability is the share of a dose that reaches the circulation, judged against a reference dose that is usually intravenous. Read a low bioavailability as little systemic uptake. The compound `CNC(=O)c1c(-c2ccc(F)cc2)oc2cc3c(cc12)[C@H](C)O[C@H](CO)CN3S(C)(=O)=O` gave a clearance in the data set with Rattus norvegicus of 22 mL/min/kg. For the same compound, in data set [1], the CC50 at 24 h is greater than 3 µM. The Vd in data set [4] came out at 2.25 L/kg. In addition, the remaining at 1 h in data set [2] turned out to be 100%; in data set [3], 60%. In data set [5], this compound had a half-life of 1.32 h. Also, the AUC(0-inf) in data set [6] amounted to 759 ng·h/mL. The bioavailability in data set [7] amounted to 73%.

With `CNC(=O)c1c(-c2ccc(F)cc2)oc2cc3c(cc12)C(C)n1nncc1CN3S(C)(=O)=O` (racemic), the solubility entry in data set [8] is “Insoluble”.

As for `CNC(=O)c1c(-c2ccc(F)cc2)oc2cc3c(cc12)C(C)N(C)CCN3S(C)(=O)=O` (racemic), in data set [8], the solubility result is given as “Soluble”.

`CS(=O)(=O)N1CCCCc2cc3c(-c4ncc[nH]4)c(-c4ccc(F)cc4)oc3cc21`: the solubility result in data set [8] is recorded as “Insoluble”.

As for `CNC(=O)c1c(-c2ccc(F)cc2)oc2cc3c(cc12)[C@H](C)CCCN3S(C)(=O)=O`, the clearance with Rattus norvegicus was found to be 38.2 mL/min/kg. The Vd in data set [4] is 2.36 L/kg. This compound also had a half-life in data set [5] of 0.96 h. This compound registered an AUC(0-inf) in data set [6] of 439 ng·h/mL. Moreover, in [7], the bioavailability is 22%.

The compound `CNC(=O)c1c(-c2ccc(F)cc2)oc2cc(N(CCO)S(C)(=O)=O)c(C3CC3)cc12` [NESBUVIR] came in with a clearance in the data set on Rattus norvegicus of 10.4 mL/min/kg. Also, the Vd in [4] is 1.52 L/kg. Further, the remaining at 1 h was 53.3% in data set [2] and 84% in data set [3]. In addition, the half-life in data set [5] is 2.73 h. This compound also registered an AUC(0-inf) in [6] of 1610 ng·h/mL. The same compound yielded a bioavailability in data set [7] of 73%.

In the case of `CNC(=O)c1c(-c2ccc(F)cc2)oc2cc3c(cc12)C(C)NCCN3S(C)(=O)=O` (racemic), the solubility result in [8] is “Soluble”.

As to `CNC(=O)c1c(-c2ccc(F)cc2)oc2cc3c(cc12)C(C)n1ccnc1CN3S(C)(=O)=O` (racemic), the solubility result in data set [8] was “Insoluble”.

Consider `CNC(=O)c1c(-c2ccc(F)cc2)oc2cc3c(cc12)[C@@H](C)OCCN3S(C)(=O)=O`, for which the clearance in the data set with Rattus norvegicus was determined as 78 mL/min/kg. Also, the Vd in data set [4] turned out to be 1.79 L/kg. Further, the half-life in data set [5] was 0.34 h. Besides, in data set [6], the AUC(0-inf) came to 234 ng·h/mL. The compound also yielded a bioavailability in data set [7] of 16%.

As to `CNC(=O)c1c(-c2ccc(F)cc2)oc2cc3c(cc12)[C@H](C)NC(=O)CN3S(C)(=O)=O`, the clearance in the data set on Rattus norvegicus was found to be 44.5 mL/min/kg. For the same compound, in data set [4], the Vd worked out at 1.74 L/kg. Also, the half-life in data set [5] is 0.68 h. For the same compound, the AUC(0-inf) in data set [6] came to 379 ng·h/mL. In data set [7], this compound returned a bioavailability of 14%.

Take `CNC(=O)c1c(-c2ccc(F)cc2)oc2cc3c(cc12)[C@H](C)OCCN3S(C)(=O)=O`: the remaining at 1 h is 32.6% in data set [2] and 5% in [3].

For the compound `CNC(=O)c1c(-c2ccc(F)cc2)oc2cc3c(cc12)C(C)NC(=O)CN3S(C)(=O)=O` (racemic), in data set [8], the solubility result is “Insoluble”.

`CNC(=O)c1c(-c2ccc(F)cc2)oc2cc3c(cc12)C(C)OC(CS(C)(=O)=O)CN3S(C)(=O)=O` (racemic) had a clearance in the data set with Rattus norvegicus of 16 mL/min/kg. Besides, the Vd in data set [4] was determined as 1.51 L/kg. For the same compound, the values for the remaining at 1 h in data set [2] and in data set [3] were 100% and 99.7%, respectively. Further, in data set [5], the half-life is 3.62 h. The AUC(0-inf) in data set [6] worked out at 1060 ng·h/mL. Besides, in data set [7], the bioavailability was determined as 30%.

In the case of `CNC(=O)c1c(-c2ccc(F)cc2)oc2cc3c(cc12)C(C)CCCN3S(C)(=O)=O` (racemic), the remaining at 1 h in [2] and in data set [3] was 0.8% each time.

In the case of `CNC(=O)c1c(-c2ccc(F)cc2)oc2cc3c(cc12)C(C)OC(CO)CN3S(C)(=O)=O` (racemic), the remaining at 1 h in [2] was 85.9%; in [3] it was 68.9%.

On to `CNC(=O)c1c(-c2ccc(F)cc2)oc2cc3c(cc12)[C@H](C)n1nncc1CN3S(C)(=O)=O`, for which the clearance in the data set with Rattus norvegicus is 12.8 mL/min/kg. The Vd in data set [4] stood at 1.41 L/kg. Further, the half-life in data set [5] is 2.43 h. Further, the AUC(0-inf) in data set [6] was 1300 ng·h/mL. The same compound displayed a bioavailability in [7] of 57%.

Take `CNC(=O)c1c(-c2ccc(F)cc2)oc2cc3c(cc12)C(C)n1nnnc1CN3S(C)(=O)=O` (racemic): in [8], the solubility entry is listed as “Insoluble”.

With `CNC(=O)c1c(-c2ccc(F)cc2)oc2cc3c(cc12)C(C)N(C)C(=O)CN3S(C)(=O)=O` (racemic), the solubility entry in data set [8] was “Insoluble”.

The record behind these values is ChEMBL document CHEMBL4184265, “Discovery of novel potent HCV NS5B polymerase non-nucleoside inhibitors bearing a fused benzofuran scaffold” (Bioorg Med Chem Lett, 2018).
